Positions of bridges follow the written chain, without caps; N, C: chain ends. Non-standard residues stand in square brackets, D forms with d. Residues, ends and D or L forms follow the SMILES beside them. *: point of attachment. Heptanoyl(6-Me) = CC(C)CCCCC(=O)*; Dab = NCC[C@H](N)C(=O)O
Tests used:
Kidney [1] = assay: Tubular reabsorption in rat perfused kidney at 2 ug/ml after 5 to 105 mins by LC-MS/MS analysis; assay type: ADME, tissue-based
Procedure, shortened: (§1)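 Isolated perfused kidneys from male Sprague-Dawley rats (400 to 450 g) in a recirculating 160 ml perfusate with [3H]inulin (130 kBq) for GFR. Colistin sulfate bolus gave an initial 2 µg/ml (1.27 µM colistin A+B). Urine was collected in 5-min intervals from 5 to 105 min, with perfusate sampled at midpoints. Colistin A and B were measured by LC-MS/MS. CLR and CR were derived; n = 5, mean ± SD.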

[2] = (§2) Fraction unbound in Sprague-Dawley rat plasma; assay type: ADME, cell-free; settings: Sprague-Dawley
[3] = Drug absorption in rat tubular urine at 2 ug/ml after 5 to 105 mins by LC-MS/MS analysis; assay type: ADME, tissue-based; procedure, shortened: as §1
Kidney [4] = assay: Clearance in rat perfused kidney assessed as clearance ratio at 2 ug/ml after 5 to 105 mins by LC-MS/MS analysis; assay type: ADME, tissue-based; procedure, shortened: as §1
[5] = (§3) Fraction unbound in […] at 1 ug/ml by LC-MS/MS analysis; assay type: ADME, cell-free, Plasma; settings: rat
Procedure, shortened: (§4)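 Unbound fraction was measured in IPK perfusate by ultrafiltration, at colistin sulfate levels approximating initial and end perfusion concentrations. Colistin A and B in ultrafiltrate and unfiltered perfusate were quantified by LC-MS/MS. fu is the ultrafiltrate/perfusate concentration ratio, determined separately for A and B.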

[6] = (§5) Clearance in rat perfused kidney at 2 ug/ml after 5 to 105 mins by LC-MS/MS analysis; assay type: ADME, tissue-based; settings: perfused kidney; procedure, shortened: as §1
Plasma [7] = assay: as §2; assay type: ADME, cell-free
Plasma [8] = assay: as §3; assay type: ADME, cell-free; settings: rat; procedure, shortened: as §4
Kidney [9] = assay: as §5; assay type: ADME, tissue-based; settings: in vivo; procedure, shortened: as §1

Compound	Activity (Kidney [1]) [%]	fraction unbound [2]	Activity [3] [%]	Ratio (Kidney [4])	fraction unbound at 1 ug/ml [5]	CL renal at 2 ug/ml [6] [mL/min]	Fu (Plasma [7])	Fu (Plasma [8])	CL (Kidney [9]) [mL/min]
CC(C)CCCCC(=O)N[C@@H](CCN)C(=O)N[C@H](C(=O)N[C@@H](CCN)C(=O)N[C@H]1CCNC(=O)[C@H]([C@@H](C)O)NC(=O)[C@H](CCN)NC(=O)[C@H](CCN)NC(=O)[C@H](CC(C)C)NC(=O)[C@@H](CC(C)C)NC(=O)[C@H](CCN)NC1=O)[C@@H](C)O [COLISTIN B] ({Heptanoyl(6-Me)}-[Dab]T[Dab][Dab][Dab][dL]L[Dab][Dab]T; lactam 4-C)	> 90	0.52	> 90	< 0.1	0.6	0.028			
COLISTIN	> 90		> 90	< 0.1			0.36	0.41	0.028

— ChEMBL document CHEMBL1649491, “Renal disposition of colistin in the isolated perfused rat kidney” (Antimicrob Agents Chemother, 2009)
